For assay [1], the target named is T1, 17-beta-hydroxysteroid dehydrogenase type 1 (Homo sapiens) (UniProt P14061).
T1 sequence (whole entry): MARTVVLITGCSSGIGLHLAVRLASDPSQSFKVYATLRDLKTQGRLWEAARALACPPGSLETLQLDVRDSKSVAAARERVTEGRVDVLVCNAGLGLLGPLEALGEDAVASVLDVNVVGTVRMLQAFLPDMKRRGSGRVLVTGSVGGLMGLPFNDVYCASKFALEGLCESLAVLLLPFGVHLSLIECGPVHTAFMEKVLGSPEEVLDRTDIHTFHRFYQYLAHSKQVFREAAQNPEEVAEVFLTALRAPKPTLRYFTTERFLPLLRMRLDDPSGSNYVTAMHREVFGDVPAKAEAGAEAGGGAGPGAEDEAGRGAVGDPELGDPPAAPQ
Nature of the assay: Inhibition of human placenta cytosolic 17betaHSD1 using [3H]E1 as substrate at 10 nM after 10 mins by radioflow detection assay.

For assay [2], the target named is T2, Estrogen receptor (Homo sapiens) (UniProt P03372).
T2 sequence (whole entry): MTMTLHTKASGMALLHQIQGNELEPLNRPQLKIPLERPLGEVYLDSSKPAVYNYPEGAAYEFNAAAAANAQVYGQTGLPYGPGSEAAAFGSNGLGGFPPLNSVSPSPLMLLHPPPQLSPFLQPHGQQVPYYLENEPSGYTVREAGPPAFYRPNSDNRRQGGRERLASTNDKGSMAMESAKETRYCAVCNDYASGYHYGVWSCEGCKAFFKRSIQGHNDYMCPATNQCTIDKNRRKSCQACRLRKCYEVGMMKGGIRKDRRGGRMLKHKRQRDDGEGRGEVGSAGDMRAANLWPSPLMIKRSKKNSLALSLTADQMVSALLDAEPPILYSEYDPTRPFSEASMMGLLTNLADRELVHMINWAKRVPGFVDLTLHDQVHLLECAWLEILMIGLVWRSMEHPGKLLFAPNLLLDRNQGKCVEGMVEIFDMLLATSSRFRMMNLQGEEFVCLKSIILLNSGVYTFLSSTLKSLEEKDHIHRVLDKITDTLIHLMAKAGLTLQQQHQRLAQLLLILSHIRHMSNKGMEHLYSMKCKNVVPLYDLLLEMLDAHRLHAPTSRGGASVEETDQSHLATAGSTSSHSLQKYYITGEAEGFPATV
Nature of the assay: Relative binding affinity to human recombinant ERalpha receptor using [3H]E2 as substrate after 1 hr by liquid scintillation counting relative to E2. Summed up: (§1)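 Recombinant human ERα or ERβ (0.25 pmol) incubated 1 h at rt with [3H]-E2 (10 nM) and compound in DMSO (5% final). Nonspecific binding defined with diethylstilbestrol 10 μM. Bound complex captured on hydroxyapatite, washed, resuspended in ethanol, counted by liquid scintillation. Concentrations displacing 50% of bound label compared with E2, which is set at 100%.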

The target in assay [3] is T3, 17-beta-hydroxysteroid dehydrogenase type 2 (Homo sapiens, UniProt P37059).
T3 sequence (P37059 whole entry): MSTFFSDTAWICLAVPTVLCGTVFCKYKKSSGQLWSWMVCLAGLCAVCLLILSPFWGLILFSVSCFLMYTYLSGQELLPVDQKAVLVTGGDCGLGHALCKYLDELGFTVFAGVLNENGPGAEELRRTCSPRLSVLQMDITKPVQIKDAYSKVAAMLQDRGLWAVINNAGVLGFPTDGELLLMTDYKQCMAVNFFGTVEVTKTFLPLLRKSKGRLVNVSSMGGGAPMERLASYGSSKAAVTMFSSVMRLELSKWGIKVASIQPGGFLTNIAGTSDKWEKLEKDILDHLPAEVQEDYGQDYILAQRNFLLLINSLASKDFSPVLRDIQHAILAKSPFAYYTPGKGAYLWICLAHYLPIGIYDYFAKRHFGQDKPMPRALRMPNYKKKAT
Nature of the assay: Inhibition of human placenta microsomal 17betaHSD2 using [3H]E2 as substrate after 20 mins by radioflow detection assay. The gist of the method: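 Microsomal (pellet) fraction of fresh human placenta incubated with NAD+ 1500 μM, compound, and unlabeled + [3H]-E2 (500 nM final) for 20 min at 37 °C. Stopped with 1 mM HgCl2, ether-extracted. Steroids separated by HPLC with radioflow detection, conversion computed. Mean of three determinations.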

The species entered for assay [4] is Callithrix jacchus. The assay can be described thus: Inhibition of mormoset placenta microsomal 17betaHSD2 using [3H]E2 as substrate at 50 nM after 20 mins by radioflow detection assay.
Assay [5] has as its target Estrogen receptor beta (Homo sapiens) (UniProt Q92731). The assay can be described thus: Relative binding affinity to human recombinant ERbeta receptor using [3H]E2 as substrate after 1 hr by liquid scintillation counting relative to E2. The gist of the method:
as §1

Assay [6] deals with T4, 17-beta-hydroxysteroid dehydrogenase type 1 (Homo sapiens, UniProt P14061).
T4 sequence (P14061 whole entry): T1 sequence (whole entry)
The assay can be described thus: Inhibition of human placenta cytosolic 17betaHSD1 using [3H]E1 as substrate after 10 mins by radioflow detection assay. The gist of the method: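 Cytosolic 17β-HSD1 from fresh human placenta, obtained by ammonium sulfate precipitation. Incubated at 37 °C in 50 mM phosphate buffer with 20% glycerol and EDTA, with NADH 500 μM and compound (DMSO 1% final). Started with unlabeled + [3H]-E1 (500 nM final), stopped after 10 min with HgCl2, ether-extracted. E1/E2 quantified by radioflow HPLC as % conversion. At least three independent experiments.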

The species entered for assay [7] is Callithrix jacchus. The assay can be described thus: Inhibition of mormoset placenta cytosolic 17betaHSD1 using [3H]E1 as substrate at 50 nM after 10 mins by radioflow detection assay.
Assay [8] has as its target T4, 17-beta-hydroxysteroid dehydrogenase type 1. Nature of the assay: Inhibition of 17betaHSD1 in human T47D cells using [3H]E1 as substrate incubated for 30 mins prior to substrate addition measured after 30 mins by radioflow detection assay. The assay is classed as cell-based. The gist of the method:
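T47D cells kept in RPMI 1640 with 10% FCS, glutamine, insulin-zinc, pyruvate, antibiotics. Seeded at 5 × 10^5 cells/well in DMEM with FCS, switched to serum-free DMEM after 24 h. Compound added in DMSO (1% final), 30 min preincubation at 37 °C, 5% CO2. Then unlabeled + [3H]-E1 (50 nM final) for 30 min. Steroids extracted into diethylether. Mean of three determinations.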

pIC50: −log10 of the molar value.

A word on the inhibition: it is how much of the control response was suppressed. Low readings indicate a response near the control, high ones a response far below the control. Usually pIC50 stands for the negative decadic logarithm of the IC50, by convention in mol/L.

Estrogen receptor beta (Homo sapiens), sequence (Q92731 whole entry): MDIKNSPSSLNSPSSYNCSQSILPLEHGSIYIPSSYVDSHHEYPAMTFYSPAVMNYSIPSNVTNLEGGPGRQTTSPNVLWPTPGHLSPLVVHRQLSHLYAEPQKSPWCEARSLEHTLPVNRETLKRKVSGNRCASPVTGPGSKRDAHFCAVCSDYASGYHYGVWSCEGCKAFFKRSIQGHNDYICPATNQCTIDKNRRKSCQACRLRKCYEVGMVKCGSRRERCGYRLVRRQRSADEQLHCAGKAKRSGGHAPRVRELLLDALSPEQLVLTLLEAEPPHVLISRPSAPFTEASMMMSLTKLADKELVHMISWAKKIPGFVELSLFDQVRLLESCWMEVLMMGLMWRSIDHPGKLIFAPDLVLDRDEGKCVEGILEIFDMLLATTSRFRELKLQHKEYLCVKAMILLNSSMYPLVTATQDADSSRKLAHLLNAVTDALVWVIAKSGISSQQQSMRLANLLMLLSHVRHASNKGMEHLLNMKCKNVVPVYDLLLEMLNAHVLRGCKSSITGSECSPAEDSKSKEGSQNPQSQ

For `O=S(=O)(Nc1cccc(-c2c(O)ccc3cc(-c4cccc(O)c4)ccc23)c1)c1ccc(Br)cc1OC(F)(F)F`, the results for the inhibition (in assay [1]; in the assay listed under Callithrix jacchus [4]; in the assay filed under Callithrix jacchus [7]) were more than 30%, less than 10% and less than 10%, respectively. Moreover, the RBA in assay [2] and in assay [5] was less than 0.1% throughout. Besides, the results for the pIC50 in assay [3] and in assay [6] were 6.67 and 7.13, respectively.

For the compound `O=[N+]([O-])c1ccccc1S(=O)(=O)Nc1cccc(-c2c(O)ccc3cc(-c4cccc(O)c4)ccc23)c1`, the values for the inhibition (in assay [1]; in the assay listed under Callithrix jacchus [4]; in the assay listed under Callithrix jacchus [7]) were more than 30%, 21% and less than 10%, respectively. For the same compound, the values for the pIC50 in assay [8], in assay [3] and in assay [6] were 6.34, 6.62 and 7.77, respectively. The RBA in assay [2] and in assay [5] was less than 0.1% throughout.

As to `O=S(=O)(Nc1cccc(-c2c(O)ccc3cc(-c4cccc(O)c4)ccc23)c1)c1cc(F)c(Br)cc1F`, the inhibition in assay [1] is more than 30%; in the assay filed under Callithrix jacchus [4], 17%; in the assay listed under Callithrix jacchus [7], 14%. In addition, the pIC50 in assay [8] is 6.19; in assay [3], 6.65; in assay [6], 7.34. Further, the RBA in assay [2] and in assay [5] was less than 0.1% in each case.

With `O=S(=O)(Nc1cccc(-c2c(O)ccc3cc(-c4cccc(O)c4)ccc23)c1)c1cccc(F)c1`, the inhibition is more than 30% in assay [1], 33% in the assay listed under Callithrix jacchus [4] and less than 10% in the assay listed under Callithrix jacchus [7]. Besides, the figures for the pIC50 in assay [8], in assay [3] and in assay [6] were 6.34, 6.40 and 7.66, respectively. For the same compound, the RBA in assay [2] and in assay [5] was less than 0.1% each time.

For `O=S(=O)(Nc1cccc(-c2c(O)ccc3cc(-c4cccc(O)c4)ccc23)c1)c1ccc2ncccc2c1`, the inhibition in assay [1] is more than 30%; in the assay filed under Callithrix jacchus [4], 13%; in the assay filed under Callithrix jacchus [7], 38%. Also, the pIC50 in assay [8] is 6.30; in assay [3], 6.27; in assay [6], 7.04. The RBA in assay [2] and in assay [5] was less than 0.1% in each case.

In the case of `O=S(=O)(Nc1cccc(-c2c(O)ccc3cc(-c4cccc(O)c4)ccc23)c1)c1cccs1`, the inhibition in assay [1] was more than 30%; in the assay listed under Callithrix jacchus [4] it was 18%; in the assay filed under Callithrix jacchus [7], 25%. Further, the figures for the pIC50 in assay [8], in assay [3] and in assay [6] were 6.50, 5.96 and 7.55, respectively. Further, the RBA in assay [2] and in assay [5] was less than 0.1% in each case.

As to `N#Cc1cccc(S(=O)(=O)Nc2cccc(-c3c(O)ccc4cc(-c5cccc(O)c5)ccc34)c2)c1`, the figures for the inhibition (in assay [1]; in the assay filed under Callithrix jacchus [4]; in the assay listed under Callithrix jacchus [7]) were more than 30%, less than 10% and 11%, respectively. Moreover, the pIC50 in assay [8] was 6.40; in assay [3] it was 6.22; in assay [6], 7.52. Moreover, the RBA in assay [2] and in assay [5] was less than 0.1% each time.

On to `O=[N+]([O-])c1cccc(S(=O)(=O)Nc2cccc(-c3c(O)ccc4cc(-c5cccc(O)c5)ccc34)c2)c1`, for which the inhibition in assay [1] is more than 30%; in the assay filed under Callithrix jacchus [4] it was 17%; in the assay filed under Callithrix jacchus [7] it was 16%. The pIC50 in assay [8] was 6.40; in assay [3] it was 6.43; in assay [6], 7.70. Moreover, the RBA in assay [2] and in assay [5] was less than 0.1% throughout.

For `O=[N+]([O-])c1ccc(S(=O)(=O)Nc2cccc(-c3c(O)ccc4cc(-c5cccc(O)c5)ccc34)c2)cc1`, the inhibition in assay [1] is more than 30%; in the assay listed under Callithrix jacchus [4] it was 13%; in the assay filed under Callithrix jacchus [7] it was 28%. In addition, the pIC50 in assay [8] was 6.12; in assay [3], 5.98; in assay [6], 7.31. Further, the RBA in assay [2] and in assay [5] was less than 0.1% in each case.

The values above are taken from ChEMBL document CHEMBL2040729, “Lead optimization of 17β-HSD1 inhibitors of the (hydroxyphenyl)naphthol sulfonamide type for the treatment of endometriosis” (J Med Chem, 2012).
